This is an account of results in ChEMBL document CHEMBL4270618, “Synthesis and biological evaluation of a library of hybrid derivatives as inhibitors of influenza virus PA-PB1 interaction” (Eur J Med Chem, 2018).

The nature of data set [1]: Cytotoxicity against MDCK cells assessed as decrease in cell viability after 48 hrs by MTT assay. The format is cell-based, Canis lupus familiaris. As to conditions: dog. In outline:
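MDCK at 5×10^3 cells/well with 2-fold serial dilutions from 250 µM, or DMSO, for 48 h. MTT (5 mg/mL stock in PBS) added for 4 h at 37 °C, then solubilising solution for 3 h at 37 °C. Absorbance read at 620 nm against DMSO = 100%. CC50 as mean ± SD, ≥3 experiments in duplicate.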

For data set [2], the target named is PA/PB1 (Influenza A virus (A/Puerto Rico/8/1934(H1N1)), UniProt P03431+P03433). Briefly: Inhibition of Influenza A virus A/PR/8/34 (H1N1) PA-PB1 interaction expressed in HEK293T cells assessed as decrease in RNA polymerase activity incubated for 24 hrs by minireplicon based luciferase reporter gene assay. The format is cell-based. In outline: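 HEK 293T (2×10^5/well) transfected 24 h after seeding, by calcium phosphate, with PR8 PB1, PB2, PA and NP plasmids (100 ng each), a PolI firefly-luciferase minireplicon (50 ng) and SV40-Renilla (50 ng) for normalisation. Compound or DMSO present during transfection; medium renewed at 4 h with compound. Dual luciferase read at 24 h. EC50 as mean ± SD, ≥3 experiments in duplicate.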

Data set [3] is described as follows: Cytotoxicity against HEK293T cells assessed as decrease in cell viability after 24 hrs by MTT assay. In kind it is cell-based, HEK-293T. As to conditions: human. In outline:
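HEK 293T at 2×10^4 cells/well with 2-fold serial dilutions from 250 µM, or DMSO, for 24 h. MTT (5 mg/mL stock in PBS) added for 4 h at 37 °C, then solubilised for 3 h at 37 °C. Absorbance read at 620 nm, DMSO wells = 100% viability. CC50 as mean ± SD, ≥3 independent experiments in duplicate.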

For data set [4], the target named is PA/PB1 (Influenza A virus (A/Puerto Rico/8/1934(H1N1)), UniProt P03431+P03433). The experiment in a line: Inhibition of Influenza A virus A/PR/8/34 (H1N1) 6His-tagged PA (239 to 716 residues)/GST-tagged PB1 (1 to 25 residues) interaction expressed in Escherichia coli incubated overnight by ELISA. The essentials:
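Wells coated with 400 ng E. coli-expressed 6His-PA(239–716) for 3 h at 37 °C, then blocked with 2% BSA/PBS for 1 h. 200 ng GST-PB1(1–25), or GST control, in serum-free DMEM added with compound or DMSO, overnight at room temperature. Bound protein detected with HRP-anti-GST and TMB, OD450. DMSO = 100% interaction. IC50 as mean ± SD, ≥3 experiments in duplicate.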

The subject of the next data set is Influenza A virus. Briefly: Antiviral activity against Influenza A virus A/PR/8/34 (H1N1) infected in MDCK cells measured after 2 days by plaque reduction assay. In kind it is functional, organism-based. As to conditions: A/Puerto Rico/8/1934(H1N1), 48 h. In outline: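 MDCK monolayers infected with PR8 (H1N1, Cambridge lineage) at 40 PFU/well for 1 h at 37 °C with compound at various concentrations, in DMEM with 1 µg/mL TPCK-trypsin and 0.14% BSA. Overlay of the same medium with 1.2% Avicel plus compound. After 2 days, fixed with 4% formaldehyde, stained with 0.1% toluidine blue, plaques counted. DMSO mean = 100%. EC50 reported as mean ± SD, ≥3 independent experiments in duplicate.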

Each structure is given as a SMILES string.

As to `Cc1cccc(NC(=O)CSc2nc(-c3ccccc3)cc(-c3ccccc3)c2C#N)c1`, the CC50 at 48 h in data set [1] is more than 250 µM. The EC50 in data set [2] is 86.6 µM. The CC50 at 24 h in data set [3] was more than 250 µM.
`COC(=O)[C@H](CC(C)C)NC(=O)CSc1nc(-c2ccccc2)cc(-c2ccc(C)cc2)c1C#N`: the CC50 at 48 h in data set [1] was determined as 215 µM. For the same compound, the IC50 in data set [4] came to 149 µM. In the data set on Influenza A virus, it took 97 µM to reach a half-maximal effect (EC50).
Take `COC(=O)[C@H](Cc1ccc(O)cc1)NC(=O)CSc1nc(-c2ccccc2)cc(-c2ccc(C)cc2)c1C#N`: the CC50 at 48 h in data set [1] was more than 250 µM. 18 µM corresponded to half-maximal inhibition in data set [4] (IC50). The compound further registered an EC50 with Influenza A virus of more than 100 µM.
`CC[C@H](C)[C@H](NC(=O)CSc1nc(-c2ccccc2)cc(-c2ccc(C)cc2)c1C#N)C(=O)OC`: the 50% cytotoxic concentration (CC50) at 48 h in data set [1] was more than 250 µM. In addition, the values for the EC50 (in data set [2]; with Influenza A virus) were 53 µM and 39 µM, respectively. In addition, in data set [4], the midpoint of inhibition, the IC50, lay at 36 µM. In addition, the half-maximal cytotoxic concentration (CC50) at 24 h in data set [3] turned out to be 229 µM.
The corresponding values for `COC(=O)C[C@H](NC(=O)[C@@H](NC(=O)CSc1nc(-c2ccccc2)cc(-c2ccc(C)cc2)c1C#N)C(C)C)C(=O)OC` are more than 250 µM, 59 µM, 49 µM, 143 µM and more than 250 µM.
As for `Cc1ccc(-c2cc(-c3ccccc3)nc(SCC(=O)O)c2C#N)cc1`, in data set [1], the CC50 at 48 h is more than 250 µM. Also, the EC50 is 43 µM in data set [2] and 65 µM with Influenza A virus. This compound also registered an IC50 in data set [4] of 56 µM. Further, the CC50 at 24 h in data set [3] worked out at 218 µM.
Consider `COC(=O)C[C@H](NC(=O)[C@@H](NC(=O)CSc1nc(-c2ccccc2)cc(-c2ccc(C)cc2)c1C#N)C(C)C)C(=O)N[C@@H](CCSC)C(=O)OC`, for which the CC50 at 48 h in data set [1] is more than 250 µM. The compound further came in with an IC50 in data set [4] of 68 µM. Besides, in the data set with Influenza A virus, the EC50 was more than 100 µM.
Regarding `COC(=O)[C@H](Cc1ccccc1)NC(=O)CSc1nc(-c2ccccc2)cc(-c2ccc(C)cc2)c1C#N`, the CC50 at 48 h in data set [1] is 240 µM. Further, in data set [4], the IC50 is more than 200 µM. The same compound had an EC50 in the data set with Influenza A virus of 68 µM.
As for `COC(=O)[C@H](Cc1cnc[nH]1)NC(=O)CSc1nc(-c2ccccc2)cc(-c2ccc(C)cc2)c1C#N`, in data set [1], the CC50 at 48 h was found to be 152 µM. In addition, in data set [4], half-maximal inhibition (IC50) was put at 32 µM. The compound further displayed an EC50 in the data set on Influenza A virus of 80 µM.
Regarding `Cc1ccc(-c2cc(-c3ccccc3)nc(SCC(=O)N[C@H](C(=O)O)C(C)C)c2C#N)cc1`, the CC50 at 48 h in data set [1] is more than 250 µM. The EC50 in data set [2] came to 77 µM; with Influenza A virus, 50 µM. This compound showed an IC50 in data set [4] of 76 µM. In addition, the CC50 at 24 h in data set [3] is 250 µM.
With `COC(=O)[C@@H](NC(=O)CSc1nc(-c2ccccc2)cc(-c2ccc(C)cc2)c1C#N)C(C)C`, the CC50 at 48 h in data set [1] was 210 µM. The values for the EC50 (in data set [2]; in the data set with Influenza A virus) were 41 µM and 52 µM, respectively. The compound further returned an IC50 in data set [4] of 167 µM. Further, the CC50 at 24 h in data set [3] was more than 250 µM.
On to `COC(=O)CC[C@H](NC(=O)CSc1nc(-c2ccccc2)cc(-c2ccc(C)cc2)c1C#N)C(=O)OC`, for which, in data set [1], the CC50 at 48 h was more than 250 µM. Further, the IC50 in data set [4] was found to be 187 µM. In addition, the EC50 in the data set on Influenza A virus is more than 100 µM.
On the same counts, the results for `Cc1ccc(-c2cc(-c3ccccc3)nc(SCC(=O)N[C@H](C(=O)N[C@@H](CC(=O)O)C(=O)O)C(C)C)c2C#N)cc1` are more than 250 µM, 77 µM and 100 µM.
In the case of `Cc1ccc(-c2cc(-c3ccccc3)nc(SCNC(=O)OC(C)(C)C)c2C#N)cc1`, the CC50 at 48 h in data set [1] is more than 250 µM. The same compound had an IC50 in data set [4] of more than 200 µM. This compound returned an EC50 in the data set with Influenza A virus of more than 100 µM.
In the case of `CSCC[C@H](N)C(=O)N[C@@H](CC(=O)O)C(=O)N[C@H](C(=O)N[C@@H](CC(N)=O)C(=O)N1CCC[C@H]1C(=O)N[C@H](C(=O)N[C@@H](CC(C)C)C(=O)N[C@@H](CC(C)C)C(=O)N[C@@H](Cc1ccccc1)C(=O)N[C@@H](CC(C)C)C(=O)N[C@@H](CCCCN)C(=O)N[C@H](C(=O)N1CCC[C@H]1C(=O)N[C@@H](C)C(=O)N[C@@H](CCC(N)=O)C(=O)N[C@@H](Cc1ccc(O)cc1)C(=O)NCC(=O)N[C@@H](CCCNC(=N)N)C(=O)N[C@@H](CCCCN)C(=O)N[C@@H](CCCCN)C(=O)N[C@@H](CCCNC(=N)N)C(=O)N[C@@H](CCCNC(=N)N)C(=O)N[C@@H](CCC(N)=O)C(=O)N[C@@H](CCCNC(=N)N)C(=O)N[C@@H](CCCNC(=N)N)C(=O)N[C@@H](CCCNC(=N)N)C(=O)N1CCC[C@H]1C(=O)N1CCC[C@H]1C(=O)O)C(C)C)[C@@H](C)O)C(C)C`, the CC50 at 48 h in data set [1] was more than 250 µM. Further, the EC50 amounted to 15.5 µM in data set [2] and 49.7 µM with Influenza A virus. Further, the IC50 in data set [4] stood at 31.7 µM. Besides, the CC50 at 24 h in data set [3] is more than 250 µM.
For the compound `COC(=O)[C@H](CCCNC(=N)N)NC(=O)CSc1nc(-c2ccccc2)cc(-c2ccc(C)cc2)c1C#N`, in data set [1], the half-maximal cytotoxic concentration (CC50) at 48 h is more than 250 µM. In data set [4], this compound returned an IC50 of 48 µM. In the data set on Influenza A virus, this compound showed an EC50 of more than 100 µM.
In the case of `Cc1ccc(-c2cc(-c3ccccc3)nc(SCC(N)=O)c2C#N)cc1`, in data set [1], the CC50 at 48 h was more than 250 µM. Further, the figures for the EC50 (in data set [2]; in the data set on Influenza A virus) were 65 µM and 41 µM, respectively. The IC50 in data set [4] amounted to 102 µM. Besides, the CC50 at 24 h in data set [3] worked out at 218 µM.
For the compound `CCC(CC)O[C@@H]1C=C(C(=O)O)C[C@H](N)[C@H]1NC(C)=O` [OSELTAMIVIR CARBOXYLATE], in data set [1], the CC50 at 48 h is more than 250 µM. Further, a half-maximal effect with Influenza A virus (EC50) was put at 0.015 µM. The CC50 at 24 h in data set [3] was more than 250 µM.
Take `NC(=O)c1ncn([C@@H]2O[C@H](CO)[C@@H](O)[C@H]2O)n1` [RIBAVIRIN]: in data set [1], the CC50 at 48 h was more than 250 µM. For the same compound, the EC50 in data set [2] was determined as 23.8 µM. Also, the CC50 at 24 h in data set [3] was more than 250 µM.
